NPY Y2 blocker: NPY-Y2 receptor antagonists, primary screen, cell-based | 140,000 compounds, 0.99% hits | NPY-Y2 expressing cells, antagonist mode | AID 793, 2007 | Neuropeptide Y receptor type 2 (Homo sapiens), P49146 | inhibition, % at 2.7 µM; in the data active = inhibition above about 17%;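 also: 0% = vehicle with agonist challenge and 100% = reference antagonist with challenge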
Target sequence (P49146 whole entry, looked up): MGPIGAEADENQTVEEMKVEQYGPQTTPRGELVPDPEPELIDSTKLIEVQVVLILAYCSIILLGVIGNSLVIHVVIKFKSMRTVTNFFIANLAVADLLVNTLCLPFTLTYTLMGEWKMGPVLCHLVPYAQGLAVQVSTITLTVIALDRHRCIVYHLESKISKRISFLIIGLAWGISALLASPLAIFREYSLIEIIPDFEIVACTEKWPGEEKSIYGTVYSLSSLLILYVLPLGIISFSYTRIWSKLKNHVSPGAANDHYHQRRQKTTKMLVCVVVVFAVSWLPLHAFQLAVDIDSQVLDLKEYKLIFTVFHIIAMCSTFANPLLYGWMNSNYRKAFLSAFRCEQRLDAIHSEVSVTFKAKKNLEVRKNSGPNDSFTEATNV
RAM inhibit: inhibitors of the yeast RAM network, primary screen, dse1pr::URA3 reporter, 5-FOA selection; S. cerevisiae dse1pr::URA3 reporter, 5-FOA growth OD615, 2 d; analog-sensitive cbk1-as2 kinase mutant strain; inhibition, % at 50 µM; 190,000 compounds, 1.8% hits;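 active = inhibition above a set limit, 3 SD over mean compound inhibition, cut at about 8.4% in these data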;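 also: 0% = DMSO-only wells with no growth and 100% = 10 µM 1-NA-PP1 full growth; inhibition rescues growth on 5-FOA so higher OD means more RAM inhibition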
NPY-Y1 PAM-ag: NPY-Y1 receptor potentiators or agonists, primary screen, cell-based. activation, % at 3.6 µM. NPY-Y1 expressing cells, potentiator/agonist activation. Neuropeptide Y receptor type 1 (Homo sapiens), P25929. 220,000 compounds, 0.37% hits; in the data active = activation above about 33%, passing the limit was not always enough;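 also: cells stimulated with NPY at EC10 then isoproterenol at EC100; 0% = low agonist plus stimulus and 100% = saturating agonist plus stimulus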
NPY2 pot ag: NPY-Y2 potentiators or agonists, primary screen, cell-based | 220,000 compounds, 0.45% hits | activation, % at 3.6 µM | Neuropeptide Y receptor type 2 (Homo sapiens), P49146 | cells expressing NPY-Y2, potentiator/agonist read-out; in the data active = activation above about 27%;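 also: cells stimulated with NPY near EC25 plus isoproterenol at EC100; 0% = vehicle plus submaximal agonist and 100% = vehicle plus saturating agonist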
NPY-Y1 antag: NPY-Y1 receptor antagonists, primary screen, cell-based; 200,000 compounds, 1% hits; inhibition, % at 3.6 µM; HEK293-CNG Y1 cells, membrane potential fluorescence; NPY at EC95, then isoproterenol;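 active = inhibition above the campaign mean inhibition of all tested compounds plus 3 SD, cut at about 20% in these data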;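 also: 0% = DMSO wells given NPY plus isoproterenol and 100% = isoproterenol alone without NPY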
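Test system – HEK293 Y1/CNG channel cell line · Also added – NPY agonist 25 nM, then isoproterenol 1 µM plus Ro 20-1724 25 µM · Compound dosing – one concentration, 3.6 µM, in 0.4% DMSO · Schedule – compound incubation 1 h at room temperature, readout 45 min post-stimulation · Technique – fluorescence, membrane potential probe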
WT yeast gro inh: growth inhibition of WT strain, primary screen, mitochondrial fusion inhibitor project, WT and mutant strains, chemical genetic; 190,000 compounds, 2.1% hits; mitochondrial fusion phenotypic screen; inhibition, % at 10 µM; AID 1362, 2008; in the data active = inhibition above about 58%; tested in S. cerevisiae
An asterisk follows results filed as active; x = not tested or not shown. Compounds with a hit are over-represented: about 4.9% of the library has one in this group of screens.

SMILES	NPY Y2 blocker	RAM inhibit	NPY-Y1 PAM-ag	NPY2 pot ag	NPY-Y1 antag	WT yeast gro inh
O=C1C=CC(=O)N1CCNc1ncc(C(F)(F)F)cc1Cl	x	-1	2	10	1	97*
COc1ccc(CCNC(=O)c2noc3c2CCCC3)cc1OC	0	0	10	-2	-1	-1
Cc1cccc(C(=O)O/N=C/c2ccc(Br)cc2)c1	x	2	9	-2	0	60*
COC(=O)/C(=N/Nc1cccc(C)c1)N1CCCc2ccccc21	6	7	-14	-3	19	45
O=C(Nc1ccccc1)C1=C(c2ccccc2)S(=O)(=O)CCS1(=O)=O	x	4	64*	45*	-8	9
Cc1cc(C)c2sc(N(CCN(C)C)C(=O)c3c(F)cccc3F)nc2c1	x	1	-7	-4	-6	62*
CCCC(c1nnnn1Cc1ccco1)N1CCN(c2ccccc2)CC1 (configuration not stated)	x	2	6	-13	4	3
O=[N+]([O-])c1ccccc1Oc1ccc(C(F)(F)F)cn1	x	3	-4	0	2	2
COc1ccc(CNC(=O)c2cccnc2SC)cc1OC	x	2	4	-2	3	12
COc1cc2cc(CN(Cc3cccs3)C(=S)Nc3cccc(C)c3)c(=O)[nH]c2cc1OC	1	8.9*	-49	1	2	-1
CCCN(CCC)C(=O)CC(c1ccccc1)c1cc(Br)ccc1O (configuration not stated)	4	9.2*	-6	-1	1	76*
COc1ccc2nc(N3CCOCC3)cc(C)c2c1	4	3	15	-6	0	0
Cc1ccc(C)c(Nc2ncccc2C(=O)NCc2cccs2)c1	-1	1	-15	-1	4	64*
O=[N+]([O-])c1ccc(NC(=S)NCCc2ccc(Cl)cc2)cc1	-2	3	37	19	-6	83*
CC(C(=O)N1CCCc2ccccc21)N1CCN(c2ccccn2)CC1 (configuration not stated)	x	3	-15	-9	1	-3
Oc1ccc(N=Nc2n[nH]c(-c3ccccc3)n2)cc1	0	1	15	11	-2	9
NCCc1nnc(SCc2ccccc2)o1	3	1	-14	-2	8	-6
O=C(O)CCCCCCCCCCP(=O)(c1ccccc1)c1ccccc1	x	x	11	0	x	x
Cc1ccc(NS(=O)(=O)c2ccc(OCC(=O)Nc3cccc([N+](=O)[O-])c3)c(C)c2)cc1	-5	3	44*	28	-16	x
COC(=O)c1ccccc1NC(=O)CNc1cc(Cl)ccc1N1CCOCC1	13	7	12	4	18	64*
N#Cc1cccc(C(c2nnnn2C2CCCC2)N2CCCCCC2)c1 (configuration not stated)	6	-1	21	-1	5	-7
COc1ccc(C2CC(c3cccs3)=NN2C(=O)CSc2nc3ccccc3o2)cc1 (configuration not stated)	6	8.5*	-24	-23	11	14
CCOc1ccc(C(=O)Nc2ccc(Cl)cn2)cc1Cl	3	8.7*	-4	-5	-3	11
COCCCNC(=S)NC1CC2CCCC(C1)N2Cc1ccco1 (configuration not stated)	0	1	0	-21	-1	99*
CC(=O)Nc1ncc(Cc2cccc(Cl)c2Cl)s1	x	3	6	11	-9	-3
O=C(CSc1cn(Cc2cccc(F)c2)c2ccccc12)NCc1ccc(F)cc1	6	9.9*	-7	7	2	-17
O=C(COC(=O)c1c2c(nc3ccccc13)CCCC2)Nc1ccc2c(c1)OCO2	17*	0	-2	-8	20*	-7
CO/N=C(\CS(=O)(=O)Cc1ccc(OC)cc1)c1ccc(Cl)cc1	6	3	14	1	1	-7
COc1ccc(C(=NNc2ccccc2C(=O)O)c2ccc(OC)cc2)cc1	-1	4	-9	-14	-3	82*

Screens from PubChem.
